Measured values: ChEMBL document CHEMBL1177681, “Hybrid diarylbenzopyrimidine non-nucleoside reverse transcriptase inhibitors as promising new leads for improved anti-HIV-1 chemotherapy” (Bioorg Med Chem, 2010)
pEC50: −log10 of the molar value.

Experiments:
[1] = tested on: Human immunodeficiency virus 1; experiment: Antiviral activity against wild type HIV1 3B infected in human MT4 cells assessed as protection against virus-induced cytopathogenicity after 4 days by MTT assay; assay type: functional, organism-based; conditions: Human immunodeficiency virus 1, 3B, MT4, 96 h
How it was run: (§1)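 MT-4 cells at 1 × 10⁵ cells/mL infected at multiplicity of infection 0.02, then immediately plated onto serial dilutions of compound (DMSO stocks of 50 mM or higher). After 4 days at 37 °C, viable cells counted by MTT. […] Virus stocks titrated in MT-4 cells as CCID50.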

[2] = Cytotoxicity against human MT4 cells after 4 days by MTT assay; assay type: cell-based
How it was run: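 Uninfected MT-4 cells were run in parallel with the antiviral plates and exposed to serial compound dilutions (DMSO stocks of 50 mM or higher) for 4 days at 37 °C. Viability was read by MTT.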

[3] = tested on: Human immunodeficiency virus 2; experiment: Antiviral activity against wild type HIV2 ROD infected in human MT4 cells assessed as protection against virus-induced cytopathogenicity after 4 days by MTT assay; assay type: functional, organism-based; conditions: Human immunodeficiency virus 2, ISOLATE ROD, MT4, 96 h; how it was run: as §1
[4] = Selectivity index, CC50 for human MT4 cells to EC50 for wild type HIV1 3B; assay type: toxicity, cell-based; conditions: read-out: Ratio CC50/EC50
How it was run: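 Selectivity index is calculated as CC50 in uninfected MT-4 cells divided by EC50 against HIV-1 IIIB. Both come from parallel 4-day MTT readings at 37 °C, with infection at multiplicity of infection 0.02.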

[5] = tested on: Human immunodeficiency virus 1; experiment: Antiviral activity against HIV1 with reverse transcriptase K103N, Y181C mutant infected in human MT4 cells assessed as protection against virus-induced cytopathogenicity after 4 days by MTT assay; assay type: functional, organism-based; conditions: Human immunodeficiency virus 1, MT4, 96 h
How it was run: (§2)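 MT-4 cells at 1 × 10⁵ cells/mL were infected with the mutant HIV-1 at a multiplicity of infection of 0.02. Virus stocks were titred in MT-4 cells as CCID₅₀. Cells were plated at once onto serial compound dilutions, with DMSO stocks at 50 mM or higher. After 4 days at 37 °C, viable cells were counted by MTT. EC₅₀ is the concentration giving 50% protection from viral cytopathicity.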

[6] = tested on: Human immunodeficiency virus 1; experiment: Antiviral activity against HIV1 with reverse transcriptase E138K mutant infected in human MT4 cells assessed as protection against virus-induced cytopathogenicity after 4 days by MTT assay; assay type: functional, organism-based; conditions: Human immunodeficiency virus 1, MT4, 96 h; how it was run: as §2
[7] = tested on: Human immunodeficiency virus 1; experiment: Antiviral activity against HIV1 with reverse transcriptase L100I mutant infected in human MT4 cells assessed as protection against virus-induced cytopathogenicity after 4 days by MTT assay; assay type: functional, organism-based; conditions: Human immunodeficiency virus 1, MT4, 96 h; how it was run: as §2
[8] = tested on: Human immunodeficiency virus 1; experiment: Antiviral activity against wild type HIV1 LAI infected in human MT4 cells assessed as protection against virus-induced cytopathogenicity after 4 days by MTT assay; assay type: functional, organism-based; conditions: Human immunodeficiency virus 1, LAI, MT4, 96 h
[9] = tested on: Human immunodeficiency virus 1; experiment: Ratio of compound EC50 to nevirapine EC50 for wild type HIV1 3B; assay type: functional
[10] = tested on: Human immunodeficiency virus 1; experiment: Antiviral activity against HIV1 with reverse transcriptase Y188L mutant infected in human MT4 cells assessed as protection against virus-induced cytopathogenicity after 4 days by MTT assay; assay type: functional, organism-based; conditions: Human immunodeficiency virus 1, MT4, 96 h; how it was run: as §2
[11] = tested on: Human immunodeficiency virus 1; experiment: Ratio of compound EC50 to efavirenz EC50 for HIV1 with reverse transcriptase Y188L mutant; assay type: functional
[12] = tested on: Human immunodeficiency virus 1; experiment: Antiviral activity against HIV1 with reverse transcriptase Y181C mutant infected in human MT4 cells assessed as protection against virus-induced cytopathogenicity after 4 days by MTT assay; assay type: functional, organism-based; conditions: Human immunodeficiency virus 1, MT4, 96 h; how it was run: as §2
[13] = tested on: Human immunodeficiency virus 1; experiment: Ratio of compound EC50 to delavirdine EC50 for wild type HIV1 3B; assay type: functional
[14] = tested on: Human immunodeficiency virus 1; experiment: Antiviral activity against HIV1 with reverse transcriptase F227L, V106A mutant infected in human MT4 cells assessed as protection against virus-induced cytopathogenicity after 4 days by MTT assay; assay type: functional, organism-based; conditions: Human immunodeficiency virus 1, MT4, 96 h; how it was run: as §2
[15] = tested on: Human immunodeficiency virus 1; experiment: Antiviral activity against HIV1 with reverse transcriptase K103N mutant infected in human MT4 cells assessed as protection against virus-induced cytopathogenicity after 4 days by MTT assay; assay type: functional, organism-based; conditions: Human immunodeficiency virus 1, MT4, 96 h

Compound | pEC50 [1] | CC50 at 96 h [2] | pEC50 [3] | selectivity ratio [4] | pEC50 [5] | pEC50 [6] | pEC50 [7] | pEC50 [8] | Ratio [9] | pEC50 [10] | Ratio [11] | pEC50 [12] | Ratio [13] | pEC50 [14] | pEC50 [15]
N#Cc1ccc(Nc2nc(Oc3ccccc3)c3ccccc3n2)cc1 | 5.88 | 370 µM | < 3.43 | > 279 | – | – | – | – | – | – | – | – | – | – | –
Cc1ccccc1Oc1nc(Nc2ccc(C#N)cc2)nc2ccccc12 | 7.24 | 355 µM | < 3.45 | > 6210 | – | – | – | – | – | – | – | – | – | – | –
Cc1cccc(Oc2nc(Nc3ccc(C#N)cc3)nc3ccccc23)c1 | 6.08 | 355 µM | < 3.45 | > 436 | – | – | – | – | – | – | – | – | – | – | –
COc1ccccc1Oc1nc(Nc2ccc(C#N)cc2)nc2ccccc12 | 6.92 | 150 µM | < 4.59 | 1260 | – | – | – | – | – | – | – | – | – | – | –
Cc1ccc(Oc2nc(Nc3ccc(C#N)cc3)nc3ccccc23)cc1 | 6.98 | 87 µM | < 4.07 | 831 | – | – | – | – | – | – | – | – | – | – | –
N#Cc1ccc(Nc2nc(Oc3ccccc3Cl)c3ccccc3n2)cc1 | 7.43 | 38 µM | < 4.43 | 982 | – | – | – | – | – | – | – | – | – | – | –
N#Cc1ccc(Nc2nc(Oc3ccc(F)cc3)c3ccccc3n2)cc1 | 6.23 | > 351 µM | < 3.45 | > 607 | – | – | – | – | – | – | – | – | – | – | –
N#Cc1ccc(Nc2nc(Oc3ccc(Cl)cc3)c3ccccc3n2)cc1 | 6.72 | 198 µM | < 3.71 | 1040 | – | – | – | – | – | – | – | – | – | – | –
N#Cc1ccc(Nc2nc(Oc3ccc(Br)cc3)c3ccccc3n2)cc1 | 6.58 | 215 µM | < 3.67 | 810 | – | – | – | – | – | – | – | – | – | – | –
COc1ccc(Oc2nc(Nc3ccc(C#N)cc3)nc3ccccc23)cc1 | 6.72 | 340 µM | < 3.47 | > 1790 | < 3.47 | – | – | – | – | – | – | – | – | – | –
N#Cc1ccc(Nc2nc(Oc3ccc(Cl)cc3Cl)c3ccccc3n2)cc1 | 7.64 | 32 µM | < 4.51 | 1410 | < 4.51 | – | – | – | – | – | – | – | – | – | –
N#Cc1ccc(Nc2nc(Oc3c(Cl)cc(Cl)cc3Cl)c3ccccc3n2)cc1 | 7.68 | 56 µM | < 4.26 | 2630 | 5.82 | – | – | – | – | – | – | – | – | – | –
Cc1cccc(C)c1Oc1nc(Nc2ccc(C#N)cc2)nc2ccccc12 | 7.64 | 35 µM | ≤ 5.00 | 1510 | 6.28 | – | – | – | – | – | – | – | – | – | –
Cc1cc(C)c(Oc2nc(Nc3ccc(C#N)cc3)nc3ccccc23)c(C)c1 | 7.96 | > 34 µM | < 4.47 | > 3220 | 5.70 | – | – | – | – | – | – | – | – | – | –
Cc1cc(Br)cc(Br)c1Oc1nc(Nc2ccc(C#N)cc2)nc2ccccc12 | 7.72 | 150 µM | ≤ 4.85 | 7930 | 6.46 | – | – | – | – | – | – | – | – | – | –
Cc1cc(Br)c(Oc2nc(Nc3ccc(C#N)cc3)nc3ccccc23)c(Br)c1 | 7.70 | 25 µM | ≤ 5.34 | 1280 | 6.23 | – | – | – | – | – | – | – | – | – | –
N#Cc1ccc(Nc2nc(Oc3c(Br)cc(Br)cc3Br)c3ccccc3n2)cc1 | 7.55 | 58 µM | ≤ 5.07 | 2120 | 6.03 | – | – | – | – | – | – | – | – | – | –
CCOc1cc(C#N)cc(Cl)c1Oc1nc(Nc2ccc(C#N)cc2)nc2ccccc12 | 8.12 | 22 µM | < 4.68 | 2970 | 6.54 | – | – | – | – | – | – | – | – | – | –
COc1cc(C#N)ccc1Oc1nc(Nc2ccc(C#N)cc2)nc2ccccc12 | 7.48 | ≥ 140 µM | < 3.85 | 64200 | < 3.85 | – | – | – | – | – | – | – | – | – | –
COc1cc(C#N)cc(OC)c1Oc1nc(Nc2ccc(C#N)cc2)nc2ccccc12 | 8.06 | 194 µM | < 3.71 | 22000 | 6.04 | – | – | – | – | – | – | – | – | – | –
CCOc1cc(C#N)cc(OCC)c1Oc1nc(Nc2ccc(C#N)cc2)nc2ccccc12 | 7.80 | 108 µM | < 3.97 | 6770 | < 3.97 | – | – | – | – | – | – | – | – | – | –
CCCOc1cc(C#N)cc(OC)c1Oc1nc(Nc2ccc(C#N)cc2)nc2ccccc12 | 7.89 | 5.2 µM | < 5.28 | 408 | < 5.28 | – | – | – | – | – | – | – | – | – | –
CCCOc1cc(C#N)cc(OCC)c1Oc1nc(Nc2ccc(C#N)cc2)nc2ccccc12 | 7.24 | 123 µM | < 3.91 | 2080 | < 3.91 | – | – | – | – | – | – | – | – | – | –
Cc1cc(C#N)cc(C)c1Oc1nc(Nc2ccc(C#N)cc2)nc2ccccc12 | 8.74 | 203 µM | 4.49 | 112000 | 7.22 | 7.96 | 7.74 | 8.64 | 731 | 7.44 | 6 | 7.51 | 266 | 6.97 | ≥ 8.44
Cc1cc(C#N)cc(C)c1Oc1nc(Nc2ccc(C#N)cc2)nc2ccc(Cl)cc12 | 8.07 | 117 µM | < 3.93 | 13800 | 6.15 | – | – | – | – | – | – | – | – | – | –
COc1cc(C#N)cc(Cl)c1Oc1nc(Nc2ccc(C#N)cc2)nc2ccccc12 | 8.33 | 220 µM | < 3.66 | 46900 | 6.80 | 7.92 | 6.96 | 8.27 | – | 6.55 | – | 7.31 | – | 6.33 | ≥ 8.27
CC(C)Nc1cccnc1N1CCN(C(=O)c2cc3cc(NS(C)(=O)=O)ccc3[nH]2)CC1 [DELAVIRDINE] | 6.32 | > 43 µM | – | > 92 | < 4.37 | 6.25 | 5.10 | 6.21 | – | 5.19 | – | 5.20 | – | 5.01 | 5.19
O=C1Nc2ccc(Cl)cc2[C@@](C#CC2CC2)(C(F)(F)F)O1 [EFAVIRENZ] | – | ≥ 6.3 µM | – | – | 6.96 | 8.27 | 7.49 | – | – | 6.65 | – | 8.24 | – | 6.98 | 7.18
Cc1ccnc2c1NC(=O)c1cccnc1N2C1CC1 [NEVIRAPINE] | 5.88 | ≥ 15 µM | – | – | ≤ 4.82 | 6.79 | 5.69 | 6.99 | – | < 4.82 | – | < 4.82 | – | < 4.82 | –
